Test results reported in ChEMBL document CHEMBL3392953, “Synthesis and biological evaluation of furanoallocolchicinoids” (J Med Chem, 2015).
Calls of active or inactive are those of the source. The rule behind the calls is not given here.

Key:
Jurkat [1] = assay: Induction of cell cycle arrest in human Jurkat cells assessed as accumulation at G2/M phase at 200 nM after 72 hrs by propidium iodide staining based flow cytometry (reference value: 27 +/ 2%); assay type: functional
ASPC1 [2] = assay: Induction of apoptosis in human AsPC1 cells assessed as apoptotic body formation at 200 nM after 72 hrs by Hoechst 33342 and mitotracker red staining based confocal microscopy; assay type: functional, cell-based
Summary of the method: (§1)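 AsPC-1 cells grown overnight on coverslips, then cultured 72 h with compound at various concentrations in complete medium. Hoechst 33342 and MitoTracker Red added for 1 h; cells fixed in 1% paraformaldehyde, mounted in Mowiol, and examined by confocal microscopy for nuclear and mitochondrial morphology.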

[3] = Inhibition of lamb brain tubulin polymerization assessed as reduction in microtubule assembly by spectrophotometry; set-up: species or system Ovis aries
Summary of the method: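 Tubulin purified from lamb brain by ammonium sulfate fractionation and ion-exchange chromatography. Assembly in 20 mM sodium phosphate, 1 mM EGTA, 10 mM MgCl2, 3.4 M glycerol, 1 mM GTP, pH 6.5, started by warming to 37 °C; turbidity followed at 350 nm over time. Inhibition plotted against ligand:tubulin molar ratio.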

ASPC1 [4] = assay: Induction of apoptosis in human AsPC1 cells assessed as mitochondria enlargement at 200 nM after 72 hrs by Hoechst 33342 and mitotracker red staining based confocal microscopy; assay type: functional, cell-based; summary of the method: as §1
Mus musculus [5] = assay: Toxicity in C57BL/6 mouse assessed as interphase microtubule de-stabilizing activity by measuring leakage of rhodamine through the gut at 1 mg/kg, iv co-administered with rhodamine B by fluorimetry; assay type: organism-based; set-up: dose 1 mg/kg, route intravenous; settings: in vivo
Summary of the method: (§2)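 Intact mice, 6–8 wk, 3 per group; compound dissolved in DMSO at 20 mM, 4 µl diluted into 200 µl saline (1 mg/kg), mixed with 50 µl rhodamine B, single i.v. injection; controls DMSO plus rhodamine B. Killed 4 h later; organs cut, extracted in 0.3N acid in ethanol 2 h at 37 °C, centrifuged, supernatant fluorescence read with 540 nm filter.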

[6] = Induction of cell cycle arrest in mouse W1308 cells assessed as accumulation at G2/M phase at 200 nM after 72 hrs by propidium iodide staining based flow cytometry (reference value: 56 +/ 1%); assay type: functional
[7] = Induction of apoptosis in mouse W1308 cells assessed as apoptotic cells level at 200 nM after 48 hrs by 3,3'-dihexyloxacarbocyanine iodide and propidium iodide staining based flow cytometry (reference value: 11%); assay type: functional
Jurkat [8] = assay: Cytotoxicity against human Jurkat cells after 72 hrs by MTT assay; assay type: functional, cell-based
Summary of the method: (§3)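 Cells seeded at 3x10^5 cells/mL 24 h before assay (HEK293, AsPC-1 in DMEM; Jurkat, W1308 in RPMI-1640; 10% FCS, 2-ME). Tenfold dilutions from […] to 1 nM added; untreated cells as controls. 72 h incubation, MTT 250 µg/ml added for last 6 h, formazan dissolved in DMSO, OD read. IC50 from titration curves; inhibition index = 1 − OD(treated)/OD(control).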

ASPC1 [9] = assay: Cytotoxicity against human AsPC1 cells after 72 hrs by MTT assay; assay type: functional, cell-based; settings: ASPC1, 72 h; summary of the method: as §3
Jurkat [10] = assay: Induction of apoptosis in human Jurkat cells at 200 nM after 72 hrs by propidium iodide staining based flow cytometry (reference value: 0.9 +/ 0.2%); assay type: functional
[11] = Reduction in blood-brain barrier permeability in […]; assay type: ADME, tissue-based, C57BL/6, Endothelial cell; set-up: scale not given: the % may be the effect or the level left; settings: mouse; summary of the method: as §2
Mus musculus [12] = assay: Toxicity in mouse MMTV-Wnt-1 cells implanted C57BL/6 mouse assessed as induction of neurological symptoms at 0.4 mg/kg, iv once weekly for four weeks; assay type: organism-based; set-up: dose 0.4 mg/kg, route intravenous; settings: in vivo
Summary of the method: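 C57BL/6 mice, 6–8 wk, inoculated subcutaneously with Wnt-1 tumor cells in 50 µl PBS into left inguinal fat pad under anesthesia. Treatment started at day 27 in mice with palpable tumors (n=7 per group). Compound in 200 µl saline given i.v. into orbital sinus at days 27, 34, 41, 48; controls received saline. Tumors measured by caliper twice weekly, volume (W²×L)/2. Study ended day 51.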

Mus musculus [13] = assay: (§4) Toxicity in ip dosed C57BL/6 mouse measured after 24 to 48 hrs; assay type: organism-based; settings: mouse, in vivo
Summary of the method: (§5)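 Acute toxicity: single doses given i.p. or i.v. to 6–8 wk C57BL/6 mice to determine LD100 and LD50; lethality observed 24–48 h after injection.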

[14] = as §4; assay type: organism-based; settings: C57BL/6, mouse, in vivo; summary of the method: as §5
Mus musculus [15] = assay: Toxicity in C57BL/6 mouse assessed as interphase microtubule de-stabilizing activity by measuring influx of rhodamine in to heart at 1 mg/kg, iv co-administered with rhodamine B by fluorimetry; assay type: organism-based; set-up: dose 1 mg/kg, route intravenous; settings: in vivo; summary of the method: as §2
[16] = Cytotoxicity against mouse W1308 cells after 72 hrs by MTT assay; assay type: functional, cell-based; settings: W1308, 72 h; summary of the method: as §3
Mus musculus [17] = assay: Toxicity in C57BL/6 mouse assessed as interphase microtubule de-stabilizing activity by measuring influx of rhodamine in to spleen at 1 mg/kg, iv co-administered with rhodamine B by fluorimetry; assay type: organism-based; set-up: dose 1 mg/kg, route intravenous; settings: in vivo; summary of the method: as §2
ASPC1 [18] = assay: Induction of apoptosis in human AsPC1 cells assessed as mitochondria depolarization at 200 nM after 72 hrs by Hoechst 33342 and mitotracker red staining based confocal microscopy; assay type: functional, cell-based; summary of the method: as §1
HEK293 [19] = assay: Induction of cell cycle arrest in HEK293 cells assessed as G1/G2 phase ratio at 200 nM after 72 hrs by propidium iodide staining based flow cytometry (reference value: 3.6); assay type: functional, Homo sapiens
HEK293 [20] = assay: Growth inhibition of HEK293 cells at 100 uM after 72 hrs by MTT assay; assay type: functional; settings: Homo sapiens, HEK293, 72 h; read-out: GI
ASPC1 [21] = assay: Growth inhibition of human AsPC1 cells at 100 uM after 72 hrs by MTT assay; assay type: functional; settings: ASPC1, 72 h, read-out: GI
ASPC1 [22] = assay: Induction of apoptosis in human AsPC1 cells at 200 nM after 72 hrs by propidium iodide staining based flow cytometry (reference value: 2.2 +/ 0.1%); assay type: functional
Jurkat [23] = assay: Induction of cell cycle arrest in human Jurkat cells assessed as G1/G2 phas e-ratio at 200 nM after 72 hrs by propidium iodide staining based flow cytometry (reference value: 2.7); assay type: functional
Mus musculus [24] = assay: (§6) Toxicity in iv dosed C57BL/6 mouse measured after 24 to 48 hrs; assay type: organism-based; settings: mouse, in vivo; summary of the method: as §5
[25] = as §6; assay type: organism-based; settings: C57BL/6, mouse, in vivo; summary of the method: as §5
[26] = Induction of apoptosis in mouse W1308 cells assessed as pre-apoptotic cells level at 200 nM after 48 hrs by 3,3'-dihexyloxacarbocyanine iodide and propidium iodide staining based flow cytometry (reference value: 17%); assay type: functional
HEK293 [27] = assay: Induction of cell cycle arrest in HEK293 cells assessed as accumulation at G2/M phase at 200 nM after 72 hrs by propidium iodide staining based flow cytometry (reference value: 21 +/- 2%); assay type: functional, Homo sapiens
Jurkat [28] = assay: Induction of cell cycle arrest in human Jurkat cells assessed as accumulation at G1 phase at 200 nM after 72 hrs by propidium iodide staining based flow cytometry (reference value: 72 +/ 4%); assay type: functional
ASPC1 [29] = assay: Induction of cell cycle arrest in human AsPC1 cells assessed as accumulation at G2/M phase at 200 nM after 72 hrs by propidium iodide staining based flow cytometry (reference value: 34 +/ 3%); assay type: functional
[30] = Induction of cell cycle arrest in mouse W1308 cells assessed as G1/G2 phase ratio at 200 nM after 72 hrs by propidium iodide staining based flow cytometry (reference value: 0.8); assay type: functional

For COc1cc2c(c(OC)c1OC)-c1cc3cc(CO)oc3cc1[C@@H](NC(C)=O)CC2, the Activity (Jurkat [1]) was 62%, the Activity (ASPC1 [2]) was “Active” and the IC50 [3] was 0.08 molar ratio. For the same compound, the Activity (ASPC1 [4]) was “Active”, the Activity (Mus musculus [5]) was “Toxic” and the Activity [6] was 80%. It also gave an Activity [7] of 11%, an IC50 (Jurkat [8]) of under 20 nM and an IC50 (ASPC1 [9]) of under 50 nM. For the same compound, the Activity (Jurkat [10]) was 2.2%, the Activity [11] was 40% and the Activity (Mus musculus [12]) was “Non-toxic”. For the same compound, the LD100 (Mus musculus [13]) was 0.8 mg/kg, the LD50 [14] was 0.3 mg/kg and the Activity (Mus musculus [15]) was “Toxic”. The IC50 [16] was under 20 nM, the Activity (Mus musculus [17]) was “Toxic” and the Activity (ASPC1 [18]) was “Active”. The Ratio (HEK293 [19]) was 0.3, the inhibition of growth at 100 µM (HEK293 [20]) was 60% and the inhibition of growth at 100 µM (ASPC1 [21]) was 60%. It also gave an Activity (ASPC1 [22]) of 1.2%, a Ratio (Jurkat [23]) of 0.6 and an LD100 (Mus musculus [24]) of 2 mg/kg. It also gave an LD50 [25] of 0.8 mg/kg, an Activity [26] of 14% and an Activity (HEK293 [27]) of 72%. The Activity (Jurkat [28]) was 34%, the Activity (ASPC1 [29]) was 72% and the Ratio [30] was 0.2.
